The values that follow come from ChEMBL document CHEMBL1148153, “New 3-O-acyl betulinic acids from Strychnos vanprukii Craib” (J Nat Prod, 2004).

The test system of one data set is HUVEC. As to the kind of experiment: Cytotoxicity against HUVEC cells. The class given is functional. As to conditions: Homo sapiens, read-out: ED50 (the source's name).
Data set [1] is described as follows: Cytotoxicity against human HOG.R5 cells after 4 days. The class given is cell-based. The method in brief:
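GFP-based HOG.R5 reporter cells in microtiter wells treated with compounds without virus, in parallel with HIV-1 IIIB-infected (2.5 ng/mL p24) cultures. After 4 days, viability judged by combined microscopic and fluorometric measurement. CC50 = concentration mediating 50% cytotoxicity.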

Data set [2] in a line: Selectivity index, ratio of CC50 for human HOG.R5 cells to IC50 for HIV1 3B. Type of data set: functional. The procedure, abridged: (§1)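 GFP reporter HOG.R5 cells in microtiter wells infected with HIV-1 IIIB (2.5 ng/mL p24) with test agent present. Fluorescence read after 4 days. Selectivity index taken as CC50 in uninfected parallel HOG.R5 cultures divided by antiviral IC50.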

Data set [3] can be described thus: Cytotoxicity against human CEM-SS cells after 6 days by MTS assay. Type of data set: cell-based. The method in brief: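 CEM-SS cells split 1:2 the day before, then washed and resuspended at (2-3) × 10^4 cells/mL in RPMI 1640 with 10% heat-inactivated FBS, 4 mM L-glutamine, penicillin/streptomycin. Compounds diluted in complete medium, virus omitted (toxicity controls). 6 days at 37 °C, 5% CO2; MTS/PES added (final 317 µg/mL and 50 µM), 4 h further, A490/650. CC50 = 50% cytotoxic concentration.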

In another data set the test system is Lu1. Nature of the data set: Cytotoxicity against human Lu1 cells. The note with it: read-out: ED50 (the source's name). Type of data set: functional.
The test system of another data set is Col2. Nature of the data set: Cytotoxicity against human Col2 cells. The class given is functional. The note with it: read-out: ED50 (the source's name).
Another data set has as its system KB. Nature of the data set: Cytotoxicity against human KB cells. The class given is functional. As to conditions: read-out: ED50 (the source's name).
The subject of the next data set is LNCaP. As to the kind of experiment: Cytotoxicity against human LNCAP cells. As to conditions: read-out: ED50 (the source's name). Type of data set: functional.
Another data set deals with SK-MEL-2. As to the kind of experiment: Cytotoxicity against human SK-MEL-2 cells. The class given is functional. As to conditions: read-out: ED50 (the source's name).
Data set [4] has as its system Human immunodeficiency virus 1. Nature of the data set: Antiviral activity against HIV1 3B infected in human CEM-SS cells assessed as inhibition of virus-induced cytopathic effect after 6 days by MTS assay. The class given is functional. The note with it: for EC50: Human immunodeficiency virus 1, 3B, 144 h, read-out: ED50 (the source's name). The method in brief:
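CEM-SS cells split 1:2 the day before, then washed and resuspended at (2-3) × 10^4 cells/mL in RPMI 1640 with 10% heat-inactivated FBS, 4 mM L-glutamine, penicillin/streptomycin. Compounds diluted in complete medium. HIV-1 IIIB added at ~2 ng p24/mL (MOI ~0.4). Incubated 6 days at 37 °C, 5% CO2. MTS/PES added (final 317 µg/mL and 50 µM) for 4 h. Read at 490/650 nm as % CPE reduction; five-concentration dose-response.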

For data set [5], the system named is Human immunodeficiency virus 1. As to the kind of experiment: Antiviral activity against HIV1 3B infected in human HOG.R5 cells after 4 days. Type of data set: functional, organism-based. As to conditions: Human immunodeficiency virus 1, 3B, HOG.R5, 96 h. The procedure, abridged:
as §1

Data set [6] can be described thus: Selectivity index, ratio of CC50 for human CEM-SS cells to IC50 for HIV1 3B. The class given is functional. The method in brief: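 CEM-SS cells at (2-3) × 10^4 cells/mL in RPMI 1640/10% FBS infected with HIV-1 IIIB (~2 ng p24/mL, MOI ~0.4) in presence of compounds. After 6 days at 37 °C, viability by MTS/PES reduction (4 h, A490/650). ED50 is 50% cytoprotection against viral CPE. SI = CC50 in uninfected parallel cells / ED50.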

The nature of data set [7]: Cytotoxicity against human HOG.R5 cells at 40 ug/ml after 4 days. Type of data set: cell-based. As to conditions: 96 h. The procedure, abridged:
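HOG.R5 cultures run in parallel with the infection assay, given identical test-agent concentrations with virus omitted. After 4 days, viability monitored by microscopic and fluorometric measurement and CC50 derived.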

In another data set the test system is CEM-SS. As to the kind of experiment: Cytotoxicity against human CEM-SS cells at 40 ug/ml after 6 days by MTS assay. Type of data set: cell-based. As to conditions: 144 h. The method in brief: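 Run alongside the CPE assay as uninfected toxicity controls. CEM-SS cells at (2-3) × 10^4 cells/mL in RPMI 1640 with 10% heat-inactivated FBS and 4 mM L-glutamine, plus compound without virus. After 6 days at 37 °C, MTS/PES added (final 317 µg/mL and 50 µM) for 4 h. Absorbance at 490/650 nm gives % viability and CC50.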

Data set [8] deals with Human immunodeficiency virus 1. Nature of the data set: Antiviral activity against HIV1 3B infected in human CEM-SS cells assessed as inhibition of virus-induced cytopathic effect at 2.7 uM after 6 days by MTS assay. The class given is functional. As to conditions: Human immunodeficiency virus 1, 3B, 144 h. The procedure, abridged: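 CEM-SS cells split 1:2 the day before, then washed and resuspended at (2-3) × 10^4 cells/mL in RPMI 1640 with 10% heat-inactivated FBS, glutamine and antibiotics. Infected with HIV-1 IIIB (~2 ng p24/mL, MOI ~0.4) alongside test agent. Incubated 6 days at 37 °C, 5% CO2. MTS/PES added (final 317 µg/mL and 50 µM) for 4 h. Absorbance read at 490/650 nm and reported as % CPE reduction.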

As for `C=C(C)[C@@H]1CC[C@]2(C(=O)O)CC[C@]3(C)[C@H](CC[C@@H]4[C@@]5(C)CC[C@H](OC(=O)/C=C/c6ccc(O)cc6)C(C)(C)[C@@H]5CC[C@]43C)[C@@H]12`, the EC50 in the data set on HUVEC was 5.3 µM; with Lu1, 12.1 µM; in the data set on Col2, 6.6 µM; in the data set with KB, 5.5 µM; in the data set with LNCaP, 5.7 µM; in the data set with SK-MEL-2, 4.2 µM. The compound also returned a cytotoxic concentration (CC50) at 96 h in data set [1] of 14.3 µM. The “Ratio CC50/IC50” value in data set [2] is reported as 3. The same compound yielded a CC50 at 144 h in [3] of less than 1.7 µM. In addition, the Activity result in data set [4] was “Toxic”. Moreover, the IC50 in [5] turned out to be 5.6 µM.

As for `C=C(C)[C@@H]1CC[C@]2(C(=O)O)CC[C@]3(C)[C@H](CC[C@@H]4[C@@]5(C)CC[C@H](OC(=O)/C=C\c6ccc(O)cc6)C(C)(C)[C@@H]5CC[C@]43C)[C@@H]12`, the EC50 with HUVEC came to 6.8 µM; with Lu1, 11 µM; in the data set with Col2, 6 µM; with KB, 4.3 µM; in the data set with LNCaP, 3.2 µM; in the data set with SK-MEL-2, 3.8 µM. This compound showed a CC50 at 96 h in data set [1] of 15.9 µM. In [2], the “Ratio CC50/IC50” value amounted to 2. The compound also showed a CC50 at 144 h in data set [3] of less than 1.7 µM. The Activity result in data set [4] is “Toxic”. The same compound returned an IC50 in data set [5] of 8 µM.

On to `C=C(C)[C@@H]1CC[C@]2(C(=O)O)CC[C@]3(C)[C@H](CC[C@@H]4[C@@]5(C)CC[C@H](OC(=O)/C=C\c6ccc(O)c(OC)c6)C(C)(C)[C@@H]5CC[C@]43C)[C@@H]12`, for which the EC50 in the data set with HUVEC was determined as 6.2 µM; in the data set with Lu1, 15.7 µM; with Col2, 7.4 µM; in the data set on KB, 5.4 µM; with LNCaP, 5.2 µM; in the data set on SK-MEL-2, 3.8 µM. In [1], this compound displayed a CC50 at 96 h of 22.2 µM. Moreover, the “Ratio CC50/IC50” value in data set [2] worked out at 2. The compound also yielded a CC50 at 144 h in data set [3] of less than 1.6 µM. In data set [4], the Activity entry is “Toxic”. In data set [5], this compound returned an IC50 of 11.1 µM.

Turning to `C=C(C)[C@@H]1CC[C@]2(C(=O)O)CC[C@]3(C)[C@H](CC[C@@H]4[C@@]5(C)CC[C@H](O)C(C)(C)[C@@H]5CC[C@]43C)[C@@H]12` [BETULINIC ACID], the EC50 in the data set with HUVEC is 28.7 µM; with Lu1, 40.6 µM; with Col2, 43.9 µM; in the data set with KB, 35.7 µM; with LNCaP, 27.4 µM; with SK-MEL-2 it was 1.3 µM. Besides, the EC50 in data set [4] was 2000 nM. The CC50 at 96 h in data set [1] was found to be 16.7 µM. Besides, the “Ratio CC50/IC50” value in [2] was 5; in data set [6], 3. Half-maximal cytotoxicity in data set [3] (CC50 at 144 h) was put at 5.9 µM. This compound also gave an IC50 in data set [5] of 3.1 µM.

Regarding `Nc1ccn([C@@H]2CS[C@H](CO)O2)c(=O)n1` [LAMIVUDINE], the Activity result (in data set [7]; in the data set on CEM-SS) was “Non-toxic” in each case. Also, the EC50 in data set [4] came to 360 nM.

On to `CC(C)Nc1cccnc1N1CCN(C(=O)c2cc3cc(NS(C)(=O)=O)ccc3[nH]2)CC1.CS(=O)(=O)O` [DELAVIRDINE MESYLATE], for which the Activity result (in data set [7]; in the data set with CEM-SS) was “Non-toxic” throughout. In addition, the EC50 in [4] turned out to be 60 nM. Moreover, in data set [5], the IC50 was determined as 0.02 µM.

Compound `C[C@H]1[C@H](C)CC[C@]2(C(=O)O)CC[C@]3(C)C(=CC[C@@H]4[C@@]5(C)CC[C@H](O)C(C)(C)[C@@H]5CC[C@]43C)[C@H]12` [URSOLIC ACID] yielded a CC50 at 96 h in [1] of 15.4 µM. Besides, the “Ratio CC50/IC50” value in [2] amounted to 1. Moreover, in data set [3], the CC50 at 144 h came to 21.9 µM. In addition, the inhibition at 2.7 µM in data set [8] was 22%. Half-maximal inhibition in data set [5] (IC50) required 14.4 µM.

Regarding `Cc1c(O)cccc1C(=O)N[C@@H](CSc1ccccc1)[C@H](O)CN1C[C@H]2CCCC[C@H]2C[C@H]1C(=O)NC(C)(C)C`, the Activity entry (in [7]; in the data set on CEM-SS) was “Non-toxic” each time. Besides, the EC50 in [4] came to 30 nM. For the same compound, inhibition in data set [5] was half-maximal at 0.09 µM (IC50).

Take `CCCc1cc(=O)oc2c3c(c4c(c12)OC(C)(C)C=C4)O[C@H](C)[C@@H](C)[C@@H]3O` [CALANOLIDE A]: the Activity result (in data set [7]; with CEM-SS) was “Non-toxic” throughout. For the same compound, the EC50 in [4] was found to be 310 nM. This compound also had an IC50 in [5] of 0.07 µM.

`C=C(C)[C@@H]1CC[C@]2(C(=O)O)CC[C@]3(C)[C@H](CC[C@@H]4[C@@]5(C)CC[C@H](OC(=O)/C=C/c6ccc(O)c(OC)c6)C(C)(C)[C@@H]5CC[C@]43C)[C@@H]12`: the EC50 in the data set on HUVEC was determined as 9.5 µM; in the data set on Lu1, 8.5 µM; with Col2, 5.4 µM; in the data set with KB it was 2.5 µM; in the data set with LNCaP, 3.2 µM; in the data set with SK-MEL-2, 3.8 µM. This compound displayed a CC50 at 96 h in data set [1] of 13.4 µM. The “Ratio CC50/IC50” value in data set [2] stood at 3. For the same compound, in data set [3], the 50% cytotoxic concentration (CC50) at 144 h is less than 1.6 µM. The Activity entry in data set [4] is “Toxic”. The same compound registered a half-maximal inhibitory concentration (IC50) in data set [5] of 5.1 µM.
